SKKanGAS inh – blocks kanamycin growth of S. pyogenes SKKanGAS strain | BacTiter-Glo, 6 h | inhibition, % at 7.5 µM | hit rate 1.3% among 300,000 | AID 1662;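 active = mean replicate score, as percent of positive control median, at least 50; inconclusive = mean below 50 but one replicate at or above 50; inactive = mean and every replicate below 50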;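 note: strain carries kanamycin resistance gene driven by streptokinase promoter and grows in 40 µg/ml kanamycin; loss of luminescence reflects streptokinase promoter inhibition or plain growth inhibition; 0% = median of DMSO wells and 100% = positive control at its reference dose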
Lmaj promast – inhibitors of Leishmania major promastigote growth; Leishmania major promastigotes, resazurin fluorescence viability; inhibition, % at 10 µM; hit rate 9% among 200,000; in the data active = inhibition above about 50%;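 note: promastigotes grown with compound for 44 hours at 28 °C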
Beta apoptosis – blocks beta cell apoptosis; INS-1E cytokine-induced death, ATP luminescence, 48 h; percent of positive-control rescue, neutral wells zero; protection from apoptosis, % (concentration not given with the values); hit rate 0.8% among 300,000; AID 435005;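 active = Every replicate reaches about 75%, or at least half do and their mean reaches it too, limit read from the data; inconclusive = At least half of replicates reach the limit but their mean does not; inactive = Under half of replicates reach the limit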;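 note: 0% = cytokine-treated negative control wells and 100% = positive control rescue; higher means more ATP so stronger rescue from cytokine killing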
Mdm2-MdmX inh – human Mdm2/MdmX binding inhibition; O15151+Q00987; SaOS-2 split-luciferase Mdm2/MdmX complementation, luminescence; inhibition, % at 8 µM; hit rate 3% among 330,000; AID 485346;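 active = inhibition of at least 50% at 8 µM in the primary screen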
CSC inhib – blocks cancer stem cells; cancer stem cell-like cells viability, luminescence; inhibition, % at 7.5 µM; hit rate 1.1% among 300,000; AID 2717; in the data active = inhibition above about 75%; inconclusive = no clear call, values can overlap the other calls; tested in HMLE shEcad cells
T cruzi inh – T. cruzi replication inhibition. T. cruzi beta-gal in NIH3T3, luminescence, 90 h. inhibition, % (no concentration beside the values). hit rate 1.4% among 300,000. AID 1885;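 active = mean inhibition across valid replicates above about 55%, limit read from the data; inconclusive = mean below that limit but half or more replicates reach it; inactive = mean below it, under half of replicates reach it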;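 note: signal also drops with host cell toxicity which is not excluded here; 0% = plate median of DMSO wells and 100% = zero luminescence signal; higher percent means less beta-gal luminescence so fewer parasites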
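Read-out: Parasite load inhibition, % | Test system: Mouse NIH/3T3 fibroblasts infected with β-gal-expressing T. cruzi Tulahuen C4 | Amount: 5,000 cells/well | Medium: DMEM, 2% fetal bovine serum | Signal: GalScreen β-gal luminescence, detergent lysis, 60 min | Timing: 3 h attach, ≥90 h co-culture | Also added: Tulahuen C4 trypomastigotes, 5000/well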
* marks the source's active call; other numbers are inactive results; ? = inconclusive; nt = no result given. Hits are enriched below; roughly 9.4% of the tested compounds scored in any of these assays.

SMILES | SKKanGAS inh | Lmaj promast | Beta apoptosis | Mdm2-MdmX inh | CSC inhib | T cruzi inh
C=C(C)CSc1cc(C)nc2c(-c3ccccc3)c(C)nn12 | 23 | nt | 7 | 29 | 38 | 36
O=C(CC1SC(=Nc2ccc(OC(F)F)cc2)N(CCC2=CCCCC2)C1=O)Nc1ccccc1F (stereo unspecified) | 4 | 96* | nt | 24 | nt | ?
CCc1cc2c(cc3c(=O)n(CC(=O)NCCCN(CC)CC)nc(CC)n32)s1 | -17 | 92* | -3 | 0 | 26 | 0
CCC(C)NC(=O)Nc1ccc(F)c(Cl)c1 (stereo unspecified) | 1 | 96* | -6 | 5 | nt | -12
COc1ccc(/C=N/n2c(-c3ccccc3)n[nH]c2=S)cc1 | 30 | nt | 5 | 20 | -12 | 3
CC(NC(=O)C12CC3CC(CC(C3)C1)C2)C(=O)NN=Cc1ccc([N+](=O)[O-])o1 (stereo unspecified) | nt | nt | -4 | 40 | 10 | nt
O=C1ON=C(c2ccccc2)/C1=C/c1ccc(-c2ccccc2[N+](=O)[O-])o1 | nt | 100* | 17 | nt | 54 | nt
O=c1ccc2cc(S(=O)(=O)N3CCN(c4ccc(Cl)cc4)CC3)ccc2o1 | -6 | nt | 6 | 25 | nt | 3
Cc1ccc2[nH]c3c(c2c1)CN(C(=O)CN1CCN(C(=O)c2ccco2)CC1)CC3 | -8 | nt | -4 | -9 | -4 | 4
COc1ccccc1CN1CCCC(CNC(=O)c2cccc3ccccc23)C1 (stereo unspecified) | 1 | nt | -2 | 11 | -10 | 61*
CCC(=O)Nc1nc2ccccc2n1Cc1ccccc1Cl | 63* | nt | 16 | 50 | 24 | -2
Nc1cc(Nc2ccc(Br)cc2)nc(N)n1 | 11 | nt | 6 | -31 | 8 | 24
Cc1ccc(C(=O)NCc2nnc(SCC(=O)NC(C)c3ccccc3)n2C)cc1 (stereo unspecified) | 7 | -7 | -2 | -12 | -4 | -19
CC1=C(C(=O)O)N2C(=O)C(NC(=O)c3nn(C)c(C)c3Cl)C2SC1 (stereo unspecified) | -15 | -6 | 0 | 9 | nt | -20
CCOC(=O)c1[nH]c2ccc(OC)cc2c1NC(=O)CN1CCc2ccccc2C1 | 21 | 19 | 7 | 21 | nt | 20
CCCCCCC(C)OC(=O)Nc1cccc2ccccc12 (stereo unspecified) | 19 | nt | nt | -9 | 12 | 2
Cc1ccc(NNC2CC(=O)N(c3cccc(Cl)c3)C2=O)cc1 (stereo unspecified) | nt | -4 | nt | -9 | nt | nt
COc1ccc(S(=O)(=O)N2CCN(C3Cc4ccccc4C3)CC2)cc1 | -2 | 97* | -6 | -56 | 14 | 8
C=C(C)COc1ccc(-c2nc(N)ncc2Oc2ccccc2OC)c(O)c1 | nt | 14 | -4 | 22 | 48 | nt
CN(c1ccc(C(=O)NC2CC2)cc1)S(=O)(=O)c1ccccc1 | 0 | -4 | 0 | -9 | -1 | -4
NC(=O)CN1C(=O)NC2(CCOc3ccccc32)C1=O (stereo unspecified) | 0 | nt | -2 | -25 | -12 | -11
O=[N+]([O-])c1ccc(C2CCCC/C2=N/O)c([N+](=O)[O-])c1 (stereo unspecified) | 12 | nt | -1 | 10 | 50 | 4
COc1ccc(-c2nn3c(-c4ccco4)nnc3s2)cc1OC | 12 | 88* | 2 | 28 | 15 | 11
COCCNC(=O)c1cccc(OC2CCN(Cc3ccc(C(=O)OC)cc3)CC2)c1 | 10 | nt | nt | -31 | -1 | -1
CC(C)CCN1CCN(Cc2cccs2)CC1CCO (stereo unspecified) | -3 | 0 | -3 | -16 | -4 | -7
SMILES | SKKanGAS inh | Lmaj promast | Beta apoptosis | Mdm2-MdmX inh | CSC inhib | T cruzi inh
O=C(Nc1cc(Cl)ccc1O)c1cc2n(n1)C(C(F)(F)F)CC(c1ccc3c(c1)OCO3)N2 (stereo unspecified) | 101* | 84* | 8 | 27 | 30 | 2
CCOc1ccc(NC2=C(OC)C(=O)c3ccccc3C2=O)cc1 | 14 | 26 | 12 | -16 | 24 | -14
CCN1C(N(C)CCc2cccs2)=N[C@@H](c2ccccc2)C(C(=O)OC)=C1C | 7 | nt | 6 | -7 | -7 | 13
CC1CCCCC1NC(=O)/C(C#N)=C/c1ccc(F)c(F)c1 (stereo unspecified) | 11 | 96* | 5 | 26 | 25 | -3
Cc1ccc(-c2nn(-c3ccccc3)cc2C=C2C(=O)CC(C)(C)CC2=O)cc1 | 2 | 96* | -1 | 2 | 0 | 12
Cc1ccc(C)c(OCC(O)CN2CCC(C)CC2)c1C (stereo unspecified) | 3 | 100* | 1 | -19 | -12 | -15
CCCC(=O)OC(C(=O)Nc1cc(C(F)(F)F)ccc1Cl)c1ccccc1 (stereo unspecified) | -13 | 90* | 3 | -3 | 9 | 6
Cc1cc(C)cc(NC(=S)N=Nc2c(O)n(C)c3ccc(S(=O)(=O)N4CCOCC4)cc23)c1 | 17 | 25 | 29 | 23 | 31 | 25
Cc1ccc(-c2c[n+]3c(n2-c2ccccc2)SCC3)cc1 | 7 | nt | 106* | 32 | 6 | 66*
CNc1ccccc1C(C)(C)c1cc(-c2cc(C)cc(C)c2)no1 | 7 | 0 | 3 | 8 | 97* | 11
Nc1nccnc1C(=O)OCC(=O)NC1CCCc2ccccc21 (stereo unspecified) | nt | nt | 3 | 19 | nt | nt
COc1ccc(OC)c(/C=C/C(=O)OCC(=O)c2c(N)n(C)c(=O)n(C)c2=O)c1 | -4 | -3 | -5 | 25 | 7 | 2
O=C(CCS(=O)(=O)Cc1ccc(Cl)cc1)NCCCN1CCOCC1 | 2 | 89* | -5 | -30 | -8 | 0
COc1ccc(N2CCN(C(CNC(=O)C(=O)NCCc3c[nH]c4ccccc34)c3ccco3)CC2)cc1 (stereo unspecified) | 7 | 65* | -4 | 18 | 26 | 19
O=C(Nc1nc2ccccc2[nH]1)c1ccc(Br)o1 | 4 | 16 | 11 | -48 | 11 | 0
CCN(CC(=O)Nc1c(F)cccc1F)C(=O)CCN1C(=O)C2CCCCC2C1=O (stereo unspecified) | 9 | nt | -5 | 12 | -12 | -5
CCOC(=O)c1ccc(NC(=S)N(CCCN2CCCC(C)C2)Cc2ccco2)cc1 (stereo unspecified) | -10 | 99* | -14 | 30 | -2 | 0
CCOC(=O)N1CCC(N2CCN(S(=O)(=O)c3ccc([N+](=O)[O-])cc3)CC2)CC1 | 1 | nt | 0 | 8 | -9 | 14
COc1cccc(N2CC(C(=O)Nc3nnc(SCCC4OCCO4)s3)CC2=O)c1 (stereo unspecified) | 2 | nt | -7 | -16 | -8 | -5
Cc1ccccc1NC(=S)NC1CC2CCC(C1)N2Cc1ccco1 (stereo unspecified) | 6 | 60* | 5 | -7 | 8 | -14
CC1CN(S(=O)(=O)c2ccc(C(=O)NCCCn3ccnc3)cc2)CC(C)O1 (stereo unspecified) | 2 | -4 | 113* | -19 | 67 | 2
N#Cc1ccc(OCCOCCNC2CCCC2)cc1 | 2 | 81* | -5 | 24 | -35 | 67*

High-throughput results deposited in PubChem BioAssay by several laboratories.
